Source: ChEMBL document CHEMBL1157410, “7-aryl 1,5-dihydro-benzo[e][1,4]oxazepin-2-ones and analogs as non-steroidal progesterone receptor antagonists” (Bioorg Med Chem, 2008)

Columns and labels:
Progesterone receptor [1] = molecular target: T1, Progesterone receptor (Homo sapiens, UniProt P06401); assay: Inhibition of progesterone receptor mediated progesterone-induced alkaline phosphatase activity in human T47D cells; type: cell-based
T1 sequence (P06401 whole entry): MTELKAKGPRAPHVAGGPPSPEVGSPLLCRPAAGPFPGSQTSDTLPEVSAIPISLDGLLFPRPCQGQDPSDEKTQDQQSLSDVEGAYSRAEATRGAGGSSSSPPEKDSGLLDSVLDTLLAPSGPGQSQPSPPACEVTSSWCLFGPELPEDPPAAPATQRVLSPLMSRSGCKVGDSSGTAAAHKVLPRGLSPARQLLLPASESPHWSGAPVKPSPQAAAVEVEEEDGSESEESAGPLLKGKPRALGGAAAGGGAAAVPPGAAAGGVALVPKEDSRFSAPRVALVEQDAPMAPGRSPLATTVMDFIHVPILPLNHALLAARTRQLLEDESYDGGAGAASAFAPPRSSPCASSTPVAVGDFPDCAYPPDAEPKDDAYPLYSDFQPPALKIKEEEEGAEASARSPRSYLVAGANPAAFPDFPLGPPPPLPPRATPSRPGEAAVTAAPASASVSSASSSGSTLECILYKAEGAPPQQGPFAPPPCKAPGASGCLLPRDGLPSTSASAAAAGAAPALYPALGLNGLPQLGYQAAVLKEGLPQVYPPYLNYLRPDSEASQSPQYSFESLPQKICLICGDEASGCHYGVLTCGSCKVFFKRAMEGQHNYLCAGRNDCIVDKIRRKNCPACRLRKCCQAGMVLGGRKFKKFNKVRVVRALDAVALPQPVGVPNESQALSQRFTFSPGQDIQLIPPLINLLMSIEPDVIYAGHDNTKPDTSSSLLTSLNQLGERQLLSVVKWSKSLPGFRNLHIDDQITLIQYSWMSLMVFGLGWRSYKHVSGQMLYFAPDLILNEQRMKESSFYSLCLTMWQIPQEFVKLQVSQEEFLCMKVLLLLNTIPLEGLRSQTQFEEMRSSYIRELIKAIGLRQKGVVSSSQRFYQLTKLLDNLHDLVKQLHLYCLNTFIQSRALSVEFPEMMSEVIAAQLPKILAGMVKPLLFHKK

Progesterone receptor [2] = molecular target: T1, Progesterone receptor; assay: Agonist activity at progesterone receptor assessed as alkaline phosphatase activity in human T47D cells
[3] = molecular target: T2, Mineralocorticoid receptor (Homo sapiens) (UniProt P08235); assay: Antagonist activity at cloned mineralocorticoid receptor-ligand binding domain expressed in african green monkey COS7 cells by GAL4 luciferase reporter assay; type: cell-based; conditions: COS-7; concentration not given here
T2 sequence (whole entry): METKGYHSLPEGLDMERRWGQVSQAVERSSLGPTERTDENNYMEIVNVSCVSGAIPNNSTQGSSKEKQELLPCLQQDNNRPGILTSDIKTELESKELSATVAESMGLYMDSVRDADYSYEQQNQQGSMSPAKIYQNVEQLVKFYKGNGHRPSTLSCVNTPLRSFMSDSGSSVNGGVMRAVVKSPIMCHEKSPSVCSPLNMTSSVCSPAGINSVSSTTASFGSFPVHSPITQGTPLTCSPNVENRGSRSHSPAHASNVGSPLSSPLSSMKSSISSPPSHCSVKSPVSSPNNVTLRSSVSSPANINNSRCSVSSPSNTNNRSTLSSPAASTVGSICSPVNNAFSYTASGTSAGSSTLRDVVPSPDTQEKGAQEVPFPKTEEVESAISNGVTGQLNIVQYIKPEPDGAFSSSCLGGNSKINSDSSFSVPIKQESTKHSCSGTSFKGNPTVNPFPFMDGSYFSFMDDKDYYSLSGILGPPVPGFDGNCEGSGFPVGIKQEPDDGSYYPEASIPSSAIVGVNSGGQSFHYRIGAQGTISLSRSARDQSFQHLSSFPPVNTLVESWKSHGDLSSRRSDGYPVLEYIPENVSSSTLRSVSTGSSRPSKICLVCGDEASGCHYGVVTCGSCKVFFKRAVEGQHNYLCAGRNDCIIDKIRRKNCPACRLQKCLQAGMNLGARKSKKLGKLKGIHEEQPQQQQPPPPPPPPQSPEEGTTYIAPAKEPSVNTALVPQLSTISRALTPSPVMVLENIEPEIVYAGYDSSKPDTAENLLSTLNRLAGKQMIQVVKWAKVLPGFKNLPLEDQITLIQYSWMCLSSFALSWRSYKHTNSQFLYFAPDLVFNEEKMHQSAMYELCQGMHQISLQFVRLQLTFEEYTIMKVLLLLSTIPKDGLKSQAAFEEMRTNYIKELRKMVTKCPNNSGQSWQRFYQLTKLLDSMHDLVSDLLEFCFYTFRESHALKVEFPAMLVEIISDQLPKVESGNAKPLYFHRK
Summary of the method: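 GAL4 DNA-binding domain fused to receptor ligand-binding domain, one-hybrid format. LBD fusion and GAL4_UAS (5 copies, E1b minimal TATA) luciferase reporter plasmids, 50 ng/well each, transfected 16 h into COS-7 cells. Cells grown in phenol red-free DMEM with 10% charcoal/dextran-treated FBS. Compound exposure 20 h, then luciferase read on lysates. Mean of at least duplicate determinations.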

IC50 (Progesterone receptor [1]) [µM] | SMILES | other results
0.0592 | CCC1(c2ccsc2)OCC(=O)Nc2ccc(-c3cc(F)cc(C#N)c3)cc21 (stereo not given) | –
0.088 | O=C1COC(c2ccccc2)(c2ccccc2)c2cc(-c3ccc(F)c(Cl)c3)ccc2N1 | –
0.349 | CCCC1(c2cccs2)OCC(=O)Nc2ccc(-c3ccc(F)c(Cl)c3)cc21 (stereo not given) | –
0.0149 | CC1(C)OCC(=O)Nc2ccc(-c3cccc(F)c3)cc21 | –
0.0621 | CC1(C)OCC(=O)Nc2ccc(-c3ccccc3F)cc21 | –
0.03 | CC1(C)OCC(=O)Nc2ccc(-c3cc(F)cc(F)c3)cc21 | –
0.677 | CC1=NCC(=O)Nc2ccc(-c3ccc(F)c(Cl)c3)cc21 | –
0.0655 | CC1(c2cccs2)OCC(=O)Nc2ccc(-c3ccc(F)c(Cl)c3)cc21 (stereo not given) | –
0.0824 | O=C1COC(c2ccco2)(C(F)(F)C(F)(F)F)c2cc(-c3ccc(F)c(Cl)c3)ccc2N1 (stereo not given) | –
0.0293 | CC1(C)OCC(=O)Nc2ccc(-c3ccc(F)c(F)c3)cc21 | –
0.0625 | CCC1(c2ccco2)OCC(=O)Nc2ccc(-c3ccc(F)c(Cl)c3)cc21 (stereo not given) | –
0.0301 | CC1(C)OCC(=O)Nc2ccc(-c3ccc(F)c(Cl)c3)cc21 | –
0.108 | CCC1(c2cccs2)OCC(=O)Nc2ccc(-c3csc(C#N)c3)cc21 (stereo not given) | –
– | CC1(C)OC(=O)Nc2ccc(-c3cc(F)cc(C#N)c3)cc21 | EC50 (Progesterone receptor [2]): 0.09 µM
0.105 | CN1CC(=O)Nc2ccc(-c3ccc(F)c(Cl)c3)cc2C1(C)C | –
0.0299 | CCC1(c2ccco2)OCC(=O)Nc2ccc(-c3coc(C#N)c3)cc21 (stereo not given) | –
0.0266 | N#Cc1cc(F)cc(-c2ccc3c(c2)C(c2cccs2)(c2cccs2)OCC(=O)N3)c1 | –
0.1 | CCC1(c2cccs2)OCC(=O)Nc2ccc(-c3cc(F)cc(C#N)c3)cc21 (stereo not given) | –

IC50 (Progesterone receptor [1]) [µM] | SMILES | other results
1 | N#Cc1cc(F)cc(-c2ccc3c(c2)C(c2ccc(Cl)s2)(c2ccc(Cl)s2)OCC(=O)N3)c1 | –
0.366 | CC(C)C1(c2cccs2)OCC(=O)Nc2ccc(-c3ccc(F)c(Cl)c3)cc21 (stereo not given) | –
0.0291 | CC1(C)OCC(=O)Nc2ccc(-c3cc(Cl)cc(Cl)c3)cc21 | –
1 | O=C1COC(c2ccc(Cl)s2)(c2ccc(Cl)s2)c2cc(-c3ccc(F)c(Cl)c3)ccc2N1 | –
0.0157 | CC1(C)OCC(=O)Nc2ccc(-c3cccc(F)c3F)cc21 | –
0.0346 | CC1(C)OCC(=O)Nc2ccc(-c3cc(Cl)cc(C#N)c3)cc21 | –
0.1 | CC1(C)OCC(=O)Nc2ccc(-c3ccc(F)cc3)cc21 | –
0.0341 | N#Cc1cc(F)cc(-c2ccc3c(c2)C(c2ccco2)(C(F)(F)C(F)(F)F)OCC(=O)N3)c1 (stereo not given) | –
0.0782 | CC(C)C1(c2cccs2)OCC(=S)Nc2ccc(-c3cc(F)cc(C#N)c3)cc21 (stereo not given) | –
– | CC#C[C@]1(O)CC[C@H]2[C@@H]3CCC4=CC(=O)CCC4=C3[C@@H](c3ccc(N(C)C)cc3)C[C@@]21C | inhibition [3]: 96%
0.015 | CC1(C)OCC(=O)Nc2ccc(-c3cc(F)cc(Cl)c3)cc21 | –
0.0225 | O=C1COC(c2ccco2)(c2ccco2)c2cc(-c3ccc(F)c(Cl)c3)ccc2N1 | –
0.117 | CCC1(c2ccsc2)OCC(=O)Nc2ccc(-c3ccc(F)c(Cl)c3)cc21 (stereo not given) | –
– | CC1(C)OCC(=S)Nc2ccc(-c3cc(F)cc(F)c3)cc21 | EC50 (Progesterone receptor [2]; read-out: EC50): 0.0358 µM
0.0652 | O=C1COC(c2cccs2)(c2cccs2)c2cc(-c3ccc(F)c(Cl)c3)ccc2N1 | –
0.138 | CC(C)C1(c2cccs2)OCC(=O)Nc2ccc(-c3cc(F)cc(C#N)c3)cc21 (stereo not given) | –
0.208 | CCC1(c2cccs2)OCC(=O)Nc2ccc(-c3ccc(F)c(Cl)c3)cc21 (stereo not given) | –
